From PubChem BioAssay
Sampled rows, rich in hits. Any-hit rate of the full collection: about 2.4%.
S1P4 ag: activates the human S1P4 receptor; O95977; S1P4-expressing cell line, agonist reporter assay; activation, % at 4.98 µM; hit rate 0.35% among 220,000; AID 1509; in the data active means activation above about 11%;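 further: 0% = DMSO vehicle and 100% = reference agonist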
NPY Y1 blocker: NPY-Y1 (human) receptor antagonism | inhibition, % at 3.6 µM | hit rate 1% among 200,000 | HEK293-CNG Y1 cells, membrane potential fluorescence; NPY at EC95, then isoproterenol;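 active means inhibition above the campaign mean inhibition of all tested compounds plus 3 SD, cut at about 20% in these data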;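 further: 0% = DMSO wells given NPY plus isoproterenol and 100% = isoproterenol alone without NPY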
Target sequence (P25929 whole entry, looked up): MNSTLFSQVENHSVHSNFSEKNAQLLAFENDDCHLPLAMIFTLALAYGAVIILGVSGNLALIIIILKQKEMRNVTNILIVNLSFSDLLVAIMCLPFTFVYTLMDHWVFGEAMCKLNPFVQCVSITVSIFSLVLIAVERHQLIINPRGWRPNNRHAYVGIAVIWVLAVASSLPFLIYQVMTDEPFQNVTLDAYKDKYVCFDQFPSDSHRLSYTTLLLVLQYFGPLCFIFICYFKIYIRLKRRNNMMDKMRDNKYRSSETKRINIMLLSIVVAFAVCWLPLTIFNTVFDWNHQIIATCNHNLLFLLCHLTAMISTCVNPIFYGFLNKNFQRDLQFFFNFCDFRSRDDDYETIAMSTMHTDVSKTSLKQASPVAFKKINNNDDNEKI
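Material: HEK293 Y1/CNG channel cell line; also added: NPY (25 nM), isoproterenol (1 µM), Ro 20-1724 (25 µM); doses: one concentration, 3.6 µM, in 0.4% DMSO; schedule: compound incubation 1 h at room temperature, readout 45 min post-stimulation; technique: membrane potential fluorescence; measure: fluorescence ratio normalized to % inhibition between controls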
S1P4 antagonist: human S1P4 receptor antagonism | AID 1510 | S1P4-expressing cells, antagonist mode, reporter read-out | inhibition, % at 4.98 µM | hit rate 0.26% among 220,000 | O95977; in the data active means inhibition above about 29%;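 further: 0% = wells stimulated with agonist and 100% = vehicle wells without agonist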
NPY1 pot ag: human NPY-Y1 potentiation or agonism, primary screen | P25929 | AID 1304 | activation, % at 3.6 µM | hit rate 0.37% among 220,000 | NPY-Y1 expressing cells, potentiator/agonist activation; in the data active means activation above about 33%, passing the limit was not always enough;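 further: cells stimulated with NPY at EC10 then isoproterenol at EC100; 0% = low agonist plus stimulus and 100% = saturating agonist plus stimulus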
NPY-Y2 PAM-ag: potentiates or activates human NPY-Y2 receptor | cells expressing NPY-Y2, potentiator/agonist read-out | hit rate 0.45% among 220,000 | AID 1359 | activation, % at 3.6 µM; in the data active means activation above about 27%;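 further: cells stimulated with NPY near EC25 plus isoproterenol at EC100; 0% = vehicle plus submaximal agonist and 100% = vehicle plus saturating agonist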
Target sequence (P49146 whole entry, looked up): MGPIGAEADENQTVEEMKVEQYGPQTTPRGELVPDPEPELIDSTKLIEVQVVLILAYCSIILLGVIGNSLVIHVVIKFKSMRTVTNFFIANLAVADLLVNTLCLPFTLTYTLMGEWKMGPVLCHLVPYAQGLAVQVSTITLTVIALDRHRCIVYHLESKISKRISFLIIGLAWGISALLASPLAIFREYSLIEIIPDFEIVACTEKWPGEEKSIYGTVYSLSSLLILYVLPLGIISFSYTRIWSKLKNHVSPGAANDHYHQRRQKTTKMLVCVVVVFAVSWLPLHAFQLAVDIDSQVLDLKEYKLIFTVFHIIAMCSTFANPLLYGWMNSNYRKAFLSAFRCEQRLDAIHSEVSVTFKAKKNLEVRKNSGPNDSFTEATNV
NPY Y2 blocker: blocks the human neuropeptide Y Y2 receptor; inhibition, % at 2.7 µM; NPY-Y2 expressing cells, antagonist mode; AID 793; hit rate 0.99% among 140,000; in the data active means inhibition above about 17%;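 further: 0% = vehicle with agonist challenge and 100% = reference antagonist with challenge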
S1P4 agonist cf: human S1P4 agonism, confirmation; hit rate 7% among 740; shares compounds with S1P4 ag; activation, % at 4.98 µM; S1P4 agonist cell-based reporter assay; in the data active means activation above about 12%;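 further: 0% = vehicle and 100% = full reference agonist response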
S1P1 ag: human S1P1 agonism as S1P4 agonist counter-screen; shares compounds with S1P4 ag; hit rate 4% among 740; S1P1 agonist cell-based assay, activation; activation, % at 4.98 µM; in the data active means activation above about 21%;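 further: 0% = vehicle wells and 100% = reference agonist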
Starred values were filed as active, the others as inactive; / = not tested or not shown.

SMILES | S1P4 ag | NPY Y1 blocker | S1P4 antagonist | NPY1 pot ag | NPY-Y2 PAM-ag | NPY Y2 blocker | S1P4 agonist cf | S1P1 ag
Cc1cc(C)n(-c2ccc(C(=O)Nc3sccc3C(N)=O)cc2)n1 | 11.7* | -4.9 | -24.9 | -16.6 | -3.3 | 3.4 | 20.8* | -7.4
O=C(COc1ccccc1Cc1ccccc1)NCCCN1CCOCC1 | 1.9 | / | 3.3 | 17.6 | -11.8 | / | / | /
COC(=O)CNC(c1ccccc1)c1cc(Br)ccc1NS(=O)(=O)c1ccc(C)cc1 (configuration not stated) | 0.4 | 10.5 | 4.1 | 6.5 | 16.6 | 3.9 | / | /
CCOC(=O)CNC(=S)n1ncnc1N | 0.1 | 4.9 | 6.4 | 1.7 | 6.8 | / | / | /
COc1ccc(N=c2oc3cc(O)ccc3cc2C(=O)NCC2CCCO2)c(OC)c1 (configuration not stated) | 70.9* | 30.4* | -51.2 | -20.1 | -9.9 | 31.0* | 1.9 | -1.1
Cn1c(NC(=O)CC(C)(C)C)cc(=O)n(C)c1=O | 45.5* | 1.7 | -0.8 | -3.2 | -8.0 | 0.3 | -1.5 | -2.5
O=[N+]([O-])c1ccc2[nH]c3c(c2c1)CCCC3 | 15.1* | -7.3 | 5.9 | 10.8 | 5.5 | / | -3.1 | -8.9
O=C(O)c1ccc(N/N=C/c2ccc(-c3cccc(Cl)c3)o2)cc1 | 13.3* | / | -13.7 | 22.1 | 11.7 | / | 2.6 | 9.3
COCCn1c(C)cc(/C=C2/NC(=O)N(c3cccc(Cl)c3)C2=O)c1C | 105.0* | -0.8 | -12.9 | 16.6 | 11.8 | / | -1.3 | -2.5
O=C(c1ccccc1)C(CCC(CN1CCOCC1)C(=O)c1ccccc1)CN1CCOCC1 (configuration not stated) | -2.9 | -7.6 | 22.4 | 5.0 | 2.0 | 3.5 | / | /
Cc1nc([N+](=O)[O-])cn1Cc1cccc([N+](=O)[O-])c1 | 0.5 | 4.9 | 9.4 | -4.0 | -2.6 | / | / | /
O=C(CCSc1ccc(Cl)cc1)NC1CCCCC1 | 0.6 | 6.3 | -8.8 | 6.6 | -5.7 | 2.0 | / | /
CC(=O)Nc1ccc(S(=O)(=O)n2nc(-c3ccc(C)cc3)nc2N)cc1 | 20.5* | -3.7 | 0.2 | 17.4 | 15.4 | -4.0 | -1.3 | 0.2
COc1cccc(CNc2cccc(C(F)(F)F)c2)c1O | 17.0* | 13.4 | 6.2 | -1.2 | 2.4 | / | -2.0 | -4.2
COCc1ccc(C(=O)N2CCCC(C(=O)c3cc(F)ccc3F)C2)s1 (configuration not stated) | 0.7 | 9.7 | 0.8 | -16.8 | -0.6 | / | / | /
O=C(O)c1ccc(N/N=C/c2ccc(-c3ccc(Cl)cc3Cl)o2)cc1 | 15.9* | / | -10.1 | 16.3 | 34.3 | / | 6.8 | 26.3*
CC(C)(C)c1ccc(C(=O)N2CCC(C(=O)NCc3ccncc3)CC2)cc1 | 16.4* | -2.2 | -7.6 | -15.3 | -10.9 | 1.7 | -0.5 | -1.0
Cc1nc(-c2ccccc2)sc1C(N)=O | -0.5 | 5.1 | -0.4 | -16.8 | -10.2 | 0.9 | / | /
Cc1cc(N)n(-c2ccc(S(N)(=O)=O)cc2[N+](=O)[O-])n1 | 1.0 | 3.5 | -17.4 | -14.8 | -7.0 | / | / | /
CCOC(=O)C1=C(C)NC(=O)NC1c1ccc(N2CCC(c3ccccc3)=N2)cc1 (configuration not stated) | 14.5* | -3.1 | 0.8 | 6.3 | 3.2 | / | 6.9 | 16.2
CC(C)(C)c1ccc(OCC(=O)Nc2ccc3c4c(cccc24)C(=O)NC3=O)cc1 | 18.8* | -4.8 | -10.7 | 7.1 | 8.9 | / | 1.4 | -4.0
CCc1nnc(NC(=O)Cc2ccc(OC)c(OC)c2)s1 | 1.1 | 2.0 | -4.6 | -6.5 | 0.4 | / | / | /
COc1ccccc1/C=C(/CC(=O)NCc1ccc(F)cc1)c1nc2ccccc2s1 | 63.1* | 5.2 | 11.6 | 9.5 | 8.4 | 12.8 | -1.3 | -4.9
O=c1c2ccccc2nc(N2CCN(c3ccccc3)CC2)n1Cc1ccccc1 | -1.7 | 7.8 | -4.3 | -30.8 | -23.6 | 12.3 | / | /
Cn1cccc1C(=O)C(=O)Nc1cccc(Cl)c1Cl | 20.4* | 5.4 | 1.4 | 11.2 | 8.6 | -1.0 | -1.4 | 0.9
SMILES | S1P4 ag | NPY Y1 blocker | S1P4 antagonist | NPY1 pot ag | NPY-Y2 PAM-ag | NPY Y2 blocker | S1P4 agonist cf | S1P1 ag
CCCCC(CC(O)COCC(C)C)C(=O)NN (configuration not stated) | 41.7* | 1.8 | -19.4 | 8.0 | -12.9 | / | -1.9 | 4.0
CCC(C)NC(=O)Cn1nc([N+](=O)[O-])c(Cl)c1C (configuration not stated) | -0.4 | 5.4 | -2.0 | -15.1 | 3.3 | -2.3 | / | /
Cn1c(SCC(=O)O)nnc1-c1ccc2ncccc2c1 | 116.7* | / | -7.0 | 20.6 | 5.5 | / | -0.3 | -5.9
COc1ccc(S(=O)(=O)n2nc(C)cc2C)c(C)c1C | 48.1* | 4.1 | 0.3 | 9.6 | 10.0 | 2.2 | -2.2 | -3.9
O=C(NC(=S)NCC1CCCO1)c1ccco1 (configuration not stated) | 14.0* | -5.0 | -4.6 | 13.4 | 13.8 | / | -0.5 | -0.2
CCCCCc1n[nH]c2c1CCCC2 | -1.9 | / | 8.8 | 7.3 | 14.0 | / | / | /
COC(=O)C1CC(c2c(OC)cc(OC)cc2OC)=NO1 (configuration not stated) | 1.9 | 1.3 | -11.5 | 5.4 | 9.4 | 0.5 | / | /
O=[N+]([O-])c1ccc(-c2cnc[nH]2)cc1 | -0.6 | / | -5.3 | 11.5 | -9.9 | / | / | /
CN=C1S/C(=C\c2cc(C)n(-c3ccccc3F)c2C)C(=O)N1C | 58.5* | 3.0 | -35.4 | 12.3 | 11.8 | 10.1 | 89.3* | 72.2*
O=C(c1ccc(NS(=O)(=O)c2cccc3cccnc23)cc1)N1CCCCC1 | 23.1* | -2.9 | 5.0 | -0.7 | -4.8 | / | -0.7 | -3.8
Cc1cc(C2=NNC(=NC3CC3)SC2)c(C)n1-c1c(C)n(C)n(-c2ccccc2)c1=O | 14.6* | 7.9 | -9.0 | -1.5 | 6.9 | -1.5 | -2.2 | -1.5
Cc1cc(C)cc(C(=O)NCC(=O)OCC(=O)Nc2cccnc2Cl)c1 | 2.6 | 2.7 | 0.8 | -3.8 | 9.0 | / | / | /
CCn1c(/C=C/Nc2ccccc2)[n+](CC)c2ccc(Cl)cc21 | 0.6 | 4.4 | -23.8 | -6.4 | 0.2 | 12.5 | / | /
O=C(Nc1ccc(F)cc1)Nc1ccc(NC(=O)c2ccccc2O)cc1 | 0.0 | / | -1.5 | 39.0 | 19.0 | / | / | /
C=CCNC(=O)c1ccc(OC)cc1 | 14.7* | / | -1.7 | 7.8 | 0.6 | / | -1.0 | 3.7
Cc1nc2ccc(NC(=O)Cc3c(F)cccc3Cl)cc2s1 | -0.2 | / | -13.5 | 10.4 | 16.3 | / | / | /
Cn1c(=NC(=O)c2ccccc2[N+](=O)[O-])sc2cccc(F)c21 | 11.2* | / | 2.9 | 11.1 | -10.8 | / | -2.7 | 1.2
COc1ccc(-c2csc(Nc3cccnc3)n2)cc1 | -0.1 | -10.6 | 0.8 | 13.2 | 29.3 | -8.3 | / | /
O=C(CC(SCc1ccco1)c1ccc(O)cc1)c1cccs1 (configuration not stated) | -1.2 | -12.9 | 20.8 | -1.8 | 3.3 | 2.3 | / | /
COc1cc2c(cc1OC)/C(=C/c1ccc(Br)cc1)C(=O)OC2 | 148.6* | 14.3 | -4.1 | -47.1 | -15.3 | 6.6 | -2.3 | -4.4
NC(=S)c1c(Cl)cc(C(F)(F)F)cc1Cl | -0.5 | / | 5.8 | 11.2 | 7.0 | / | / | /
COc1ccc(Cl)cc1Nc1nc(-c2sc(NC(=O)c3ccco3)nc2C)cs1 | 1.9 | 2.2 | -10.8 | 27.4 | 11.8 | -1.5 | / | /
